# Bioassay records deposited in PubChem BioAssay by several laboratories.
# This is a sample that favours compounds with a hit; in the whole collection about 3.6% have one here.
# NadD block = blocks S. aureus nicotinate mononucleotide adenylyltransferase; purified NadD enzyme, colorimetric absorbance read-out; inhibition, % at 20 µM; 360,000 compounds, 0.78% hits; in the data active = inhibition above about 26%
# SENP1 FRET inh = SENP1 (human) catalytic domain inhibition; inhibition, % at 10 µM; 360,000 compounds, 0.21% hits; AID 624204; Q9P0U3; recombinant SENP1 catalytic domain, CyPet-SUMO1-YPet FRET cleavage;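 active = inhibition at least 30% at 10 µM, raw YFP signal under a set limit, fluorescence ratio 0.5 to 1.5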;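 note: 0% = enzyme with DMSO and 100% = no enzyme wells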
#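 Compound: 10 µM single point, 0.5% DMSO; Test system: hSENP1 catalytic domain, recombinant; Timing: 50 min reaction at room temperature; Technique: FRET, CFP and YFP emission; Control set: no-enzyme wells low, DMSO-plus-enzyme wells high control.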
# UCH37 inh = blocks the human deubiquitinase UCH37 | Q9Y5K5 | 330,000 compounds, 0.33% hits | inhibition, % (concentration not given with the values) | AID 588478 | purified proteasome/UCH37, Ub-AMC cleavage fluorescence;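 active = mean inhibition over replicate wells above about 20%, limit read from the data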;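 note: 0% = compound-free wells with enzyme and 100% = wells lacking proteasome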
#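 Assay system: Proteasome-bound UCH37. Buffer or medium: pH 7.4 Tris-HCl (50 mM) with ovalbumin, ATP-MgCl2, DTT. Incubation: 30 min preincubation with enzyme, 25 min cleavage at room temperature. Measured by: fluorescence, ex 355 nm, em 460 nm. Read-out basis: percent inhibition. Control set: wells without proteasome as full block, compound-free enzyme plus substrate as uninhibited.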
# ATG4B inhibitor = ATG4B (human) cysteine protease inhibition | Q9Y4P1 | ATG4B cleavage of LC3-PLA2, NBD-HPC fluorescence, 1 h | inhibition, % at 8.33 µM | 340,000 compounds, 0.51% hits | AID 504462; in the data active = inhibition above about 40%
# Target sequence (Q9Y4P1 whole entry, looked up): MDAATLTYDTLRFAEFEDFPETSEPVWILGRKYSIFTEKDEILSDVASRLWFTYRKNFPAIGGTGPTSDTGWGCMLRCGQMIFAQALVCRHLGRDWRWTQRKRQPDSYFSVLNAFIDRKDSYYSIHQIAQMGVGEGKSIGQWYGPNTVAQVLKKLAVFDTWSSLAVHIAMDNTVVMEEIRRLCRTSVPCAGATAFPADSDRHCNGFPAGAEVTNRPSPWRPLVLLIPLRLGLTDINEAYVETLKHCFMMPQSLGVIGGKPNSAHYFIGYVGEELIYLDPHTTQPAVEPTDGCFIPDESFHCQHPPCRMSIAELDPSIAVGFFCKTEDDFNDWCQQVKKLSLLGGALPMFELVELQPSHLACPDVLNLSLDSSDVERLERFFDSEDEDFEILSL
# GRIN3A LBD mod = modulators (binders) of human NR3A ligand-binding domain; AID 1259313; 340,000 compounds, 2.5% hits; Tm shift relative to glycine control, % at 25 µM; NR3A LBD differential scanning fluorimetry, Tm shift; 0% = protein alone, 100% = glycine-bound protein;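 active = melting temperature shift of at least 10% of the positive control shift, at one fixed dose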
# The depositor's hits bear a star; i = inactive; . = no result given.
SMILES,NadD block,SENP1 FRET inh,UCH37 inh,ATG4B inhibitor,GRIN3A LBD mod
COc1cccc(-c2sc3ccccc3c2-c2ccc(OCCN3CCOCC3)cc2)c1,-7,2,.,-11,15*
CN(CCCCC(=O)C=NO)Cc1ccccc1 (tested in a mixture with another compound),.,.,-1,.,.
CNC(=S)N(Cc1cc2cc(OC)c(OC)cc2[nH]c1=O)C1CCCC1,-5,1,-91,-7,1
O=[N+]([O-])C=C1NCCN1Cc1ccc(Cl)nc1,.,.,5,.,.
COCCNC(=O)c1c(N)n(CCC(C)C)c2nc3ccccc3nc12,-6,-23,i,-9,-7
NC(=N[N+](=O)[O-])N1CCN(C(=O)Oc2ccc([N+](=O)[O-])cc2)CC1,.,.,0,.,.
NS(=O)(=O)c1ccc(N=Cc2c(O)n(C3CCCCC3)c(=O)n(C3CCCCC3)c2=O)cc1,21,4,-14,-23,14*
CN(C)c1ccc(C(=O)NN=CC23CC[C@@H](O)CC2(O)CC[C@@H]2[C@@H]3CCC3(C)C(C4=CC(=O)OC4)CCC23O)cc1 (stereo partly specified),.,.,5,.,.
COc1ccccc1CC1C(=NO)C2CCN1CC2 (stereo unspecified),.,.,3,.,.
NC(=N[N+](=O)[O-])N1CCN(C(=O)Oc2ccccc2)CC1,.,.,4,.,.
Cc1ccc(C(=O)N/C(=C/c2ccc(C(C)C)cc2)C(=O)NCCCN2CCOCC2)cc1,-6,-3,8,-7,2
O=C(Nc1ccc(Cl)cc1)O/N=C(\c1ccccc1)c1ccccn1,0,3,.,-4,11*
O=c1[nH]c(O)c(/C=C2/C=CC(c3cc(Cl)ccc3Cl)=N2)c(=O)[nH]1,64*,-43,7,5,-3
O=[N+]([O-])c1ccc(O)c([N+](=O)[O-])c1,-3,0,8,-2,18*
CC(C)CNC(=O)c1c(N)n(Cc2ccco2)c2nc3ccccc3nc12,16,-18,-220,3,-9
C=CCn1cc(C=C2C(=O)NC(=O)NC2=O)c2ccccc21,2,0,.,-1,.
CCOc1cc(C=C2C(=O)NC(=O)NC2=O)ccc1OS(=O)(=O)c1ccccc1,5,0,20*,2,-5
CCN1/C(=C/C=C/C2=[N+](CC)c3ccccc3C2(C)C)C(C)(C)c2ccccc21,1,77*,.,.,.
O=C1NC(=O)C(=Cc2cn(CCOc3ccc4c(c3)OCO4)c3ccccc23)C(=O)N1,43*,-5,5,-2,2
O=c1[nH]c(=O)n(CCc2ccc(F)cc2)c(O)c1C=NCCCn1ccnc1,-1,-5,26*,-2,-1
Cc1ccccc1NP(=O)(Oc1ccccc1F)Oc1ccccc1F,-1,5,2,3,11*
CN1CCN(c2ccc([N+](=O)[O-])c(N/N=C3\CN4CCC3CC4)c2)CC1,3,2,.,-2,-1
CC12CC[C@H]3[C@@H](CCC4(O)C[C@H](O)CCC34C=NNC(=O)c3ccccc3O)C1(O)CCC2C1=CC(=O)OC1 (stereo partly specified),.,.,-5,.,.
O=C(/C=C/c1ccc(O)c(O)c1)OC1C(O)CC(OC(=O)/C=C/c2ccc(O)c(O)c2)(C(=O)O)CC1O (stereo unspecified),-10,-6,12,-1,1
COc1cc(/C=C2\C(=O)NC(=O)N(c3ccccc3)C2=O)cc(OC)c1O,0,-52,2,-6,11*
SMILES,NadD block,SENP1 FRET inh,UCH37 inh,ATG4B inhibitor,GRIN3A LBD mod
Clc1ccc(COC(Cn2ccnc2)c2ccc(Cl)cc2Cl)cc1 (stereo unspecified),29,2,3,8,3
Cc1cc(Br)c(NC(=O)COn2nnc3ccc(S(C)(=O)=O)cc32)c(Br)c1,-6,0,0,-2,1
C/C(=N\NC(=O)c1ccccc1O)c1c(O)n(C2CCCCC2)c(=O)[nH]c1=O,3,-5,-5,3,13*
O=c1c2ccccc2nc(/C=C\c2ccccc2[N+](=O)[O-])n1-c1ccccc1O,2,1,4,25,-4
COC(=O)C1=C(c2ccc(Cl)c(C(F)(F)F)c2)C[C@@H]2CC[C@H]1N2C(=O)NCCO,-4,2,33*,-14,-2
C[C@]12CC[C@H](O)CC1=CC(=O)C1C2CC[C@]2(C)C(=O)CCC12 (stereo partly specified),1,5,4,-11,3
CCN1CC2(COC(=O)c3ccccc3N)CCC(OC)C34C5CC6C(OC)CC(O)(C5C6OC)C(O)(C(OC)C23)C14 (stereo unspecified),5,-1,-143,1,1
CNc1ccc2nc3ccccc3[n+](C)c2c1,-3,-3,.,1,12*
CC(=O)OC1CCC2(C=NO)C(=CCC3C4CCC(=O)C4(C)CCC32)C1 (stereo unspecified),.,.,1,.,.
